Measured values as given in ChEMBL document CHEMBL2440113, “Synthesis, radiofluorination, and in vivo evaluation of novel fluorinated and iodinated radiotracers for PET imaging and targeted radionuclide therapy of melanoma” (J Med Chem, 2013).

What was measured:
[1] = Octanol-water partition coefficient, log D of the compound at pH 7.4; type: physicochemical
Outline: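 About 74 kBq radiotracer was shaken in PBS pH 7.4 / octanol (1:1 mL), vortexed 1 min three times at room temperature, then centrifuged (3,000 rpm, 5 min). Both phases were gamma-counted. Three independent experiments in duplicate.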

[2] = Ratio of drug level in tumor to blood in C57BL/6J mouse harboring mouse B16-Bl6 cells at 9 to 12 MBq, iv after 3 hrs by PET analysis; type: ADME, organism-based
Outline: (§1)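 Ex vivo biodistribution. C57BL/6J mice bearing subcutaneous B16Bl6 tumours (3x10⁵ cells, shoulder), day 10 or 14, received [18F]tracer iv (9-12 MBq). They were killed by CO₂ at 1, 2 or 3 h. Tumours and organs were excised, weighed and gamma-counted. Results are decay-corrected % ID/g; ratios are tumour over tissue. n=3-6 per group; mean ± SD.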

Brain [3] = experiment: Biodistribution in brain of C57BL/6J mouse harboring mouse B16-Bl6 cells at 9 to 12 MBq, iv after 3 hrs by PET analysis; type: ADME, organism-based; details: in vivo
Outline: (§2)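 Ex vivo dissection in B16Bl6-bearing C57BL/6J mice (3x10⁵ cells s.c. right shoulder), done at day 10 or 14 after implantation. The ¹⁸F tracer was given i.v. at 9-12 MBq. Mice were killed by CO₂ at 1, 2 or 3 h. Tumor, organs and tissues were excised, weighed and gamma-counted, then decay-corrected and expressed as %ID/g. n=3-6 per group; mean ± SD.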

Pancreas [4] = experiment: Biodistribution in pancreas of C57BL/6J mouse harboring mouse B16-Bl6 cells at 9 to 12 MBq, iv after 3 hrs by PET analysis; type: ADME, organism-based; details: in vivo; outline: as §2
Kidney = experiment: Biodistribution in kidney of C57BL/6J mouse harboring mouse B16-Bl6 cells at 9 to 12 MBq, iv after 3 hrs by PET analysis; type: ADME, organism-based; details: in vivo; outline: as §2
Mus musculus [5] = experiment: Biodistribution in colon and feces of C57BL/6J mouse harboring mouse B16-Bl6 cells at 9 to 12 MBq, iv after 3 hrs by PET analysis; type: ADME, organism-based; details: in vivo; outline: as §2
Mus musculus [6] = experiment: Biodistribution in cecum of C57BL/6J mouse harboring mouse B16-Bl6 cells at 9 to 12 MBq, iv after 3 hrs by PET analysis; type: ADME, organism-based, Caecum; details: in vivo; outline: as §2
Mus musculus [7] = experiment: Biodistribution in eyes of C57BL/6J mouse harboring mouse B16-Bl6 cells at 9 to 12 MBq, iv after 3 hrs by PET analysis; type: ADME, organism-based, Eye; details: in vivo; outline: as §2
Lung = experiment: Biodistribution in lung of C57BL/6J mouse harboring mouse B16-Bl6 cells at 9 to 12 MBq, iv after 2 hrs by PET analysis; type: ADME, organism-based; details: in vivo; outline: as §2
Spleen [8] = experiment: Biodistribution in spleen of C57BL/6J mouse harboring mouse B16-Bl6 cells at 9 to 12 MBq, iv after 2 hrs by PET analysis; type: ADME, organism-based; details: in vivo; outline: as §2
Mus musculus [9] = experiment: Biodistribution in cecum of C57BL/6J mouse harboring mouse B16-Bl6 cells at 9 to 12 MBq, iv after 2 hrs by PET analysis; type: ADME, organism-based, Caecum; details: in vivo; outline: as §2
Mus musculus [10] = experiment: Biodistribution in colon and feces of C57BL/6J mouse harboring mouse B16-Bl6 cells at 9 to 12 MBq, iv after 2 hrs by PET analysis; type: ADME, organism-based; details: in vivo; outline: as §2
Liver = experiment: Biodistribution in liver of C57BL/6J mouse harboring mouse B16-Bl6 cells at 9 to 12 MBq, iv after 2 hrs by PET analysis; type: ADME, organism-based; details: in vivo; outline: as §2
Zone of skin = experiment: Biodistribution in skin of C57BL/6J mouse harboring mouse B16-Bl6 cells at 9 to 12 MBq, iv after 2 hrs by PET analysis; type: ADME, organism-based; details: in vivo; outline: as §2
Mus musculus [11] = experiment: Biodistribution in eyes of C57BL/6J mouse harboring mouse B16-Bl6 cells at 9 to 12 MBq, iv after 2 hrs by PET analysis; type: ADME, organism-based, Eye; details: in vivo; outline: as §2
Mus musculus [12] = experiment: Biodistribution in tumor of C57BL/6J mouse harboring mouse B16-Bl6 cells at 9 to 12 MBq, iv after 2 hrs by PET analysis; type: ADME, organism-based, Neoplasm; details: in vivo; outline: as §1
[13] = Ratio of drug level in tumor to blood in C57BL/6J mouse harboring mouse B16-Bl6 cells at 9 to 12 MBq, iv after 1 hr by PET analysis; type: ADME, organism-based; outline: as §1
Brain [14] = experiment: Biodistribution in brain of C57BL/6J mouse harboring mouse B16-Bl6 cells at 9 to 12 MBq, iv after 1 hr by PET analysis; type: ADME, organism-based; details: in vivo; outline: as §2
Spleen [15] = experiment: Biodistribution in spleen of C57BL/6J mouse harboring mouse B16-Bl6 cells at 9 to 12 MBq, iv after 1 hr by PET analysis; type: ADME, organism-based; details: in vivo; outline: as §2
Pancreas [16] = experiment: Biodistribution in pancreas of C57BL/6J mouse harboring mouse B16-Bl6 cells at 9 to 12 MBq, iv after 1 hr by PET analysis; type: ADME, organism-based; details: in vivo; outline: as §2
Mus musculus [17] = experiment: Biodistribution in colon and feces of C57BL/6J mouse harboring mouse B16-Bl6 cells at 9 to 12 MBq, iv after 1 hr by PET analysis; type: ADME, organism-based; details: in vivo; outline: as §2
Bone = experiment: Biodistribution in bones of C57BL/6J mouse harboring mouse B16-Bl6 cells at 9 to 12 MBq, iv after 1 hr by PET analysis; type: ADME, organism-based, Bone element; details: in vivo; outline: as §2
[18] = Ratio of drug level in tumor to bone in C57BL/6J mouse harboring mouse B16-Bl6 cells at 8 to 12 MBq, iv after 1 hr by PET analysis; type: ADME, organism-based; details: in vivo
Outline: (§3)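 Static whole-body PET at 1 h after tail-vein injection of [18F]tracer (9-12 MBq/0.15 mL) in C57BL/6J mice carrying subcutaneous B16Bl6 shoulder tumours (3x10⁵ cells), imaged day 10 or 14. Mice under ketamine/xylazine ip. 25 min acquisition, OSEM reconstruction. ROI % ID/g = counts/g/min ÷ injected dose; ratios = tumour % ID/g ÷ organ % ID/g. n=2-8; mean ± SD.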

[19] = Ratio of drug level in tumor to muscle in C57BL/6J mouse harboring mouse B16-Bl6 cells at 8 to 12 MBq, iv after 1 hr by PET analysis; type: ADME, organism-based; details: in vivo; outline: as §3
Muscle tissue = experiment: Biodistribution in muscle of C57BL/6J mouse harboring mouse B16-Bl6 cells at 8 to 12 MBq, iv after 1 hr by PET analysis; type: ADME, organism-based; details: in vivo
Outline: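 C57BL/6J mice were inoculated s.c. on the right shoulder with 3x10⁵ B16Bl6 cells in PBS under isoflurane, and imaged at day 10 or 14 (tumor volume 431.8 ± 154.3 mm³). The ¹⁸F tracer was given i.v. via tail vein, 8-12 MBq (methods: 9-12 MBq/0.15 mL). Under ketamine/xylazine i.p., a 25-min whole-body static PET scan ran at 1 h. ROI %ID/g = counts/g/min ÷ injected dose. n=2-8; mean ± SD.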

Mus musculus [20] = experiment: Ratio of drug level in tumor to muscle in C57BL/6J mouse harboring mouse B16-Bl6 cells at 9 to 12 MBq, iv after 3 hrs by PET analysis; details: in vivo
Mus musculus [21] = experiment: Ratio of drug level in tumor to muscle in C57BL/6J mouse harboring mouse B16-Bl6 cells at 9 to 12 MBq, iv after 2 hrs by PET analysis; details: in vivo

Row | logD [1] | Kp at 3 h [2] | Drug uptake (Brain [3]) | Drug uptake (Pancreas [4]) | Drug uptake (Kidney) | Drug uptake (Mus musculus [5]) | Drug uptake (Mus musculus [6]) | Drug uptake (Mus musculus [7]) | Drug uptake (Lung) | Drug uptake (Spleen [8]) | Drug uptake (Mus musculus [9]) | Drug uptake (Mus musculus [10]) | Drug uptake (Liver) | Drug uptake (Zone of skin) | Drug uptake (Mus musculus [11]) | Drug uptake (Mus musculus [12]) | Kp at 1 h [13] | Drug uptake (Brain [14]) | Drug uptake (Spleen [15]) | Drug uptake (Pancreas [16]) | other results | Compound
1 | 0.95 | 5.27 | 1.72 % ID/g | 1.81 % ID/g | 2.6 % ID/g | 12.63 % ID/g | 29.31 % ID/g | 13.43 % ID/g | 1.72 % ID/g | 2.38 % ID/g | 12.1 % ID/g | 8.14 % ID/g | 2.31 % ID/g | 0.94 % ID/g | 12.1 % ID/g | 5.81 % ID/g | 8.29 | 1.03 % ID/g | 2.35 % ID/g | 2.63 % ID/g | Drug uptake (Mus musculus [17]): 7.39 % ID/g; Drug uptake (Bone): 1.82 % ID/g; Ratio [18]: 2.67; Ratio [19]: 6.62; Drug uptake (Muscle tissue): 1.01 % ID/g; Ratio (Mus musculus [20]): 6.64; Ratio (Mus musculus [21]): 5.75 | CCN(CCNC(=O)c1cnc2cc(I)ccc2n1)CCOCCOCCOCCOCCOCCOCCOCC[18F]
2 | 1.52 | 14.4 | 1.37 % ID/g | 1.33 % ID/g | 2.19 % ID/g | 8.09 % ID/g | 10.79 % ID/g | 17.96 % ID/g | 1.65 % ID/g | 2.88 % ID/g | 8.94 % ID/g | 6.05 % ID/g | 1.88 % ID/g | 1.51 % ID/g | 18.17 % ID/g | 13.07 % ID/g | 10.2 | 1.82 % ID/g | 3.72 % ID/g | 2.09 % ID/g | Drug uptake (Mus musculus [17]): 7.17 % ID/g; Drug uptake (Bone): 1.4 % ID/g; Ratio [18]: 7.65; Ratio [19]: 11.04; Drug uptake (Muscle tissue): 1.37 % ID/g; Ratio (Mus musculus [20]): 14.46; Ratio (Mus musculus [21]): 14.46 | CCN(CCNC(=O)c1cnc2cc(I)ccc2n1)CCOCCOCCOCC[18F]
